# Source: PubChem BioAssay (The Scripps Research Institute Molecular Screening Center)
# Rows were chosen to be rich in hits. Some 3.1% of all compounds tested hit in one or more screens of this group.
# GPR7 antagonist – antagonists of human GPR7 (neuropeptides B/W receptor 1); inhibition, % at 4.4 µM; actives 1.1% (n = 290,000); GPR7-expressing cells, fluorescence antagonist assay; P48145; in the data active = inhibition above about 16%, passing the limit was not always enough;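 also: cells stimulated with the agonist NPW; 0% = agonist with vehicle and 100% = vehicle without agonist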
# OX1R antag-1 – blocks the human orexin 1 receptor; OX1R-expressing cells, FRET antagonist read-out; AID 485270; inhibition, % at 6.6 µM; actives 1.8% (n = 330,000); O43613; in the data active = inhibition mostly above about 38%, no sharp cut-off; inactive = mostly below about 40%;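 also: 0% = agonist challenge alone and 100% = reference antagonist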
# Target sequence (O43613 whole entry, looked up): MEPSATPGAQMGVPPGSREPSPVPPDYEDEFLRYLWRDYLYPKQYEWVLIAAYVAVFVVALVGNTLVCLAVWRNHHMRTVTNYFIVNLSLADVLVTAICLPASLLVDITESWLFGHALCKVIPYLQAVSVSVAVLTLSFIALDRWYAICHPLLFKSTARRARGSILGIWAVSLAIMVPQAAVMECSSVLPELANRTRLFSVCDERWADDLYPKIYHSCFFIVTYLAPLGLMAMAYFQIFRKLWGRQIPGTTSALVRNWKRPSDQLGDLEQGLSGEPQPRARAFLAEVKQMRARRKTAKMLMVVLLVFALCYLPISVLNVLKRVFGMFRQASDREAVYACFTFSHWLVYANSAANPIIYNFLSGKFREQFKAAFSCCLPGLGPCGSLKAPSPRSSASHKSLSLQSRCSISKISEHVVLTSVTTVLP
# OX1R antag-2 – human HCRTR1 antagonism; CHO/OX1R cells, Fluo-8 calcium fluorescence, orexin A; AID 434989; inhibition, % at 5 µM; actives 0.43% (n = 330,000);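 active = inhibition above its plate's threshold, mean inhibition of all tested compounds on the plate plus 3 SD, cut at about 37% in these data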;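 also: 0% = orexin A challenge wells and 100% = SB-334867-A antagonist wells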
# GalR3 antag – antagonists of human GalR3; O60755; HEK293 GalR3-CNG cAMP membrane potential fluorescence; galR3 body fused to GalR1 C-terminus; inhibition, % at 3 µM; actives 0.44% (n = 360,000); AID 651719;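 active = inhibition above the screen-wide average plus 3 SD, cut at about 13% in these data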;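 also: forskolin and galanin both at EC90 stimulate the cells; cAMP rise reported by CNG channel membrane potential dye signal; 0% = forskolin plus galanin with DMSO and 100% = forskolin alone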
# Target sequence (O60755 1-299 limits assumed): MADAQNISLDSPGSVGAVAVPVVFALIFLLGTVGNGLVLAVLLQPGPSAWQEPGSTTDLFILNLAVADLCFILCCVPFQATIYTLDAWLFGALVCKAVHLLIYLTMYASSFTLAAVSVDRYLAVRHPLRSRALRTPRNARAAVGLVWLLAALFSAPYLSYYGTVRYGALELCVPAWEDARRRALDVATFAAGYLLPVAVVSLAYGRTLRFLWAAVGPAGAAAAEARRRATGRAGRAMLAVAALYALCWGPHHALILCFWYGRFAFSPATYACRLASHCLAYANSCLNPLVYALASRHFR
# CHO parental Ca – counter-screen for OX1R antagonists: effect in parental CHO cells. parental CHO-K1, ATP-induced calcium, Fluo-8 fluorescence. inhibition, % at 5.6 µM. actives 0.63% (n = 330,000). AID 463079;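 active = inhibition above that plate's mean sample inhibition plus 3 SD, cut at about 26% in these data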;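 also: 0% = ATP-challenged DMSO wells and 100% = DMSO wells without ATP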
#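 Material: Parental CHO cells | Reagent: ATP | Compound dosing: Single nominal dose of 5.6 µM per compound | Detection: Intracellular calcium via Fluo-8 no-wash fluorescent dye | Read-out: % inhibition of ATP-induced calcium mobilization | Benchmarks: Low control ATP plus DMSO, high control DMSO only | Replicates: Singlicate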
# GPR7 antag cf – confirmation of human GPR7 antagonists; actives 52% (n = 2,400); inhibition, % at 4.4 µM; GPR7-expressing cells, calcium fluorescence antagonist mode; shares compounds with GPR7 antagonist; AID 1952; in the data active = inhibition above about 24%;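 also: stimulated with the GPR7 agonist NPW; 0% = agonist plus vehicle and 100% = vehicle alone without agonist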
# MCHR1 antagonist – antagonizes human MCHR1, a GPR7 antagonist counter-screen; shares compounds with GPR7 antagonist; MCHR1-expressing cells, fluorescence antagonist assay; inhibition, % at 4.4 µM; actives 62% (n = 2,400); AID 2148; in the data active = inhibition above about 22%;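 also: 0% = vehicle with agonist and 100% = vehicle without agonist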
# OX1R Fluo8 conf – confirmation of human orexin 1 receptor antagonists; shares compounds with OX1R antag-2; CHO/OX1R cells, orexin A calcium Fluo-8 fluorescence; inhibition, % at 5 µM; actives 38% (n = 1,100); AID 492963; in the data active = inhibition above about 29%;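 also: 0% = agonist challenge alone and 100% = reference antagonist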
# CHO Ca counter – counter-screen for OX1R antagonists: effect in parental CHO cells. shares compounds with OX1R antag-2. parental CHO-K1, ATP-induced calcium, Fluo-8 fluorescence. inhibition, % at 5.6 µM. actives 9.3% (n = 1,100). AID 492965;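 active = inhibition above a per-plate limit, the mean inhibition of that plate's test compounds plus 3 SD, cut at about 25% in these data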;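 also: 0% = ATP challenge with DMSO and 100% = DMSO without ATP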
# GalR3 antag conf – GalR3 (human) antagonism, confirmation | shares compounds with GalR3 antag | HEK293 GalR3 CNG cAMP biosensor, membrane potential fluorescence; galR3 fused to GalR1 carboxy tail; challenged with forskolin and galanin at EC90 | inhibition, % at 3 µM | actives 59% (n = 1,600) | AID 652245;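 active = inhibition above the primary screen's cutoff, the mean inhibition of all screened compounds plus 3 SD, cut at about 13% in these data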;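 also: 0% = forskolin plus galanin and 100% = forskolin alone with DMSO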
# CNG parental – counter-screen for GalR3 antagonists: nonspecific agonists in parental HEK-CNG cells | shares compounds with GalR3 antag | HEK293-CNG parental cells, cAMP membrane potential fluorescence; normalised: DMSO wells 0%, forskolin wells 100% | activation, % at 3 µM | actives 10% (n = 1,600) | AID 652268; in the data active = activation above about 1.3%
# Active calls of the source: *; x = no result shown.
SMILES,GPR7 antagonist,OX1R antag-1,OX1R antag-2,GalR3 antag,CHO parental Ca,OX1R Fluo8 conf,CHO Ca counter,others
Cc1cc(OCC(=O)Nc2ccncc2)cc(C)c1Cl,29*,-3,53*,16*,44*,x,x,GPR7 antag cf=36*;MCHR1 antagonist=60*;GalR3 antag conf=37*;CNG parental=0
CC(=O)OCCNc1cc(Sc2nc3ccccc3[nH]2)c2nonc2c1[N+](=O)[O-],33*,98*,29,46*,48*,x,x,GPR7 antag cf=60*;MCHR1 antagonist=101*;GalR3 antag conf=32*;CNG parental=0
Clc1ccc2nncn2n1,-6,11,-3,-2,11,x,x,
CCOC(=O)C1CCN(C(=O)CCC(=O)NNc2nc3ccccc3c3nc(C)nn23)CC1,-21,6,-18,-2,-13,x,x,
O=C(C1CCN(c2ncnc3c2nc2n3CCCCC2)CC1)N1CCN(c2cccc(Cl)c2)CC1,5,26,31,-8,5,22,-2,
Cc1ccc(/C=N/NC(=O)c2ccccc2OCc2ccc(F)cc2)o1,2,17,-33,-8,-30,x,x,
COc1ccc(-c2c[n+]3c(n2-c2ccc(C)cc2)CCCCC3)cc1,25*,22,-16,71*,1,x,x,GPR7 antag cf=47*;MCHR1 antagonist=38*;GalR3 antag conf=92*;CNG parental=0
NS(=O)(=O)c1ccc(Oc2ccc(S(N)(=O)=O)cc2)cc1,8,23,5,-4,4,x,x,
CC(=O)Nc1ccc(S(=O)(=O)NC(C)(C#N)C2CC2)cc1 (stereo unspecified),-1,20,-3,-9,9,x,x,
Cc1ccc(NC(=O)CSc2ncnc3ccccc23)cc1S(=O)(=O)N1CCCCC1,23*,15,-7,85*,38,x,x,GPR7 antag cf=58*;MCHR1 antagonist=63*;GalR3 antag conf=104*;CNG parental=-1
O=C(NCc1ccc(Cl)cc1)c1ccc(NC(=O)C2CCCO2)cc1 (stereo unspecified),-12,8,-7,-6,-3,x,x,
CC(C)Cc1cc(C(=O)N2CCCC(CO)(Cc3ccc(F)cc3)C2)no1 (stereo unspecified),18,5,-25,-8,-26,x,x,
Nc1ccccc1-c1nc2ccccc2s1,-9,21,-18,4,-22,x,x,
CCOC(=O)NC(c1ccc(C(C)C)cc1)C(Cl)(Cl)Cl (stereo unspecified),-10,54,42*,6,-4,10,-2,
CN(Cc1ccc(C(F)(F)F)cc1)C(=O)C1CCC(=O)N(C2CC2)C1 (stereo unspecified),-3,x,x,0,x,x,x,
C=CCn1c(NCCc2ccccc2)nc2c1c(=O)n(C)c(=O)n2C,-2,16,31,-4,12,10,13,
C[C@@H]1CN([C@@H](C)CO)C(=O)CCCn2nncc2CO[C@H]1CN(C)C,x,x,x,-6,x,x,x,
CSCC(=O)N1CCCC(CNC(=O)c2ccccc2Cl)C1 (stereo unspecified),0,9,22,0,-2,7,-14,
Cc1cc(C(C)(C)C)oc1C(=O)N(CC(=O)NC1CCCC1)c1cccc(C(F)(F)F)c1,20,30,56*,x,-8,14,-3,
CCn1c2ccc(F)cc2c2nc3ccccc3nc21,-13,95,34,-2,-17,27,-4,
CC1CCCN(c2ccc([N+](=O)[O-])s2)C1 (stereo unspecified),0,x,x,-2,x,x,x,
O=C(O)c1ccc(N/N=C2/CCCc3ccccc32)cc1,-8,7,3,1,0,x,x,
COc1ccccc1N(CC(=O)NCc1ccccc1)S(=O)(=O)c1cccs1,x,x,x,-7,x,x,x,
Cc1ccc(NC(=O)C(OC(=O)c2ccc(C=O)cc2)c2ccccc2)cc1Cl (stereo unspecified),17,14,29,x,14,32*,11,
O=C(NNC(=O)C12CC3CC(CC(O)(C3)C1)C2)c1csc(N2CCOCC2)n1,-14,15,2,0,14,x,x,
SMILES,GPR7 antagonist,OX1R antag-1,OX1R antag-2,GalR3 antag,CHO parental Ca,OX1R Fluo8 conf,CHO Ca counter,others
O=C(N[C@H](Cc1ccccc1)C(=O)NCc1ccc2c(c1)OCO2)[C@H]1O[C@@H](n2ccc(=O)[nH]c2=O)[C@H](O)[C@@H]1O,x,x,x,-7,x,x,x,
C=CCNc1nc(N(c2ccccc2)c2ccccc2)nc(-n2ccnc2)n1,-7,10,19,-9,3,88*,13,
O=C1NC(=O)C2(CCOc3ccc(F)cc32)N1 (stereo unspecified),x,x,x,-4,x,x,x,
CCc1cccc(OCC(=O)N(C)CC(=O)Nc2cccc(F)c2)c1,x,17,-5,-5,-25,x,x,
CCOC(=O)C(Cc1ccccc1)NC(=O)Cn1nnc(-c2ccccc2)n1 (stereo unspecified),7,25,29,-3,13,52*,17,
O=C(c1cc2sccc2n1Cc1ccc(F)cc1)N1CCN(c2nc3ccccc3s2)CC1,32*,38,26,17*,37*,x,x,GPR7 antag cf=28*;MCHR1 antagonist=38*;GalR3 antag conf=73*;CNG parental=1
CCN(CC)CC(O)c1ccc2ccc3ccc(O)cc3c2c1 (stereo unspecified),x,x,x,-4,x,x,x,
COCCN=c1scc(-c2cc(OC)ccc2OC)n1/N=C/c1c[nH]c2ccccc12,8,42,31,-7,0,35*,-10,
Cc1ccc(NC(=O)Cn2ncc(Cl)c(Cl)c2=O)cc1S(=O)(=O)N1CCCCC1,x,7,7,-3,15,x,x,
CC1CN(C(=O)Nc2cccc(C(F)(F)F)c2)CC(C)O1 (stereo unspecified),27*,22,3,x,8,x,x,GPR7 antag cf=24*;MCHR1 antagonist=36*;GalR3 antag conf=3;CNG parental=0
O=C(Cc1c[nH]c2ccccc12)Nc1ccc(Nc2cccnc2)c(-c2ccc(F)c(F)c2)c1,x,x,x,-7,x,x,x,
COc1ccc(-c2cc(NC(=O)Cc3c(C)[nH]c4ccccc34)ccc2Nc2cccnc2)cc1F,x,x,x,-3,x,x,x,
COc1ccccc1-n1c(-c2ccccc2)c[nH]c1=S,-4,x,x,-2,x,x,x,
CCCCn1c(SCC(=O)N2CCCC2)nc2cc(S(N)(=O)=O)ccc21,-6,1,-3,2,-2,x,x,
